These results are taken from publication PMC9398166 (Molecular Cancer Therapeutics, 2021).

A short description of data set [1]: Free. The data set is classed as in vivo, mice. The conditions noted are these: SCID/beige, mouse, plasma, oral, 5 mg/kg.
For data set [2] the following is noted: patients; ref FDA label; cited from earlier work.
For data set [3] the following is noted: ref FDA label; cited from earlier work.
In data set [4] the test system is ALK(G1202R). To be noted: cited from earlier work.
Data set [5] is described as follows: Pharmacokinetic/pharmacodynamic analysis of phospho-ALK. To be noted: SCID/beige, mouse, plasma, oral. The data set is classed as in vivo, mice.
For data set [6], the target named is EML4-ALK G1202R/L1196M fusion phosphorylation (Homo sapiens, UniProt Q9HC35+Q9UM73, G1202R/L1196M). The description is as above. The data set is classed as in vivo, mice. To be noted: mouse, read-out: phosphorylation inhibition of EML4-ALK G1202R/L1196M fusion.
A short description of data set [7]: Pharmacokinetics and brain distribution after repeat oral administration. The format is in vivo. To be noted: male Sprague Dawley rats; single oral administration. In a few lines:
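Male Sprague Dawley rats received 10 mg/kg orally once daily for 7 consecutive days. Plasma concentration profiles were determined on days 1 and 7. On day 7, terminal samples of plasma, cerebrospinal fluid and brain tissue were collected 1, 4 and 24 h postdose and analyzed by LC/MS-MS. Brain tissue levels were compared with plasma levels.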

On to `C[C@H]1Oc2cc(cnc2N)-c2c(nn(C)c2C#N)CN(C)C(=O)c2ccc(F)cc21` [Lorlatinib, lorlatinib], for which, in data set [1], the concentration at 12 h stood at 358 nM. For the same compound, in data set [2], the “AUC0–24h” value was 5650 ng·h/mL and the Cave unbound exposure result is reported as “approximately 155 nmol/L”. Besides, the plasma protein binding in data set [3] is given as 66%. In data set [4] (preclinical ALK(G1202R) xenograft model), the “unbound exposure necessary for maximum antitumor efficacy” value is given as […]. Further, the EC90 in data set [4] (read-out: EC90 unbound exposure for inhibition of ALK(G1202R) phosphorylation, preclinical xenograft model) was […].
The compound `CC1(C)COc2ccc(F)cc2CN2c3nc4c(cnn4cc3OC[C@H]2C(F)F)C(=O)N1` [TPX-0131, (4S)-4-(difluoromethyl)-8-fluoro-13,13-dimethyl-3,4,13,14-tetrahydro-6H-18,1-(metheno)[1,4]oxazino[3,4-i]pyrazolo[4,3-f][1,4,8,10]benzoxatriazacyclotridecin-15(12H)-one] gave a concentration at 2 h in data set [5] of 19.5 nM. Also, in data set [6], the inhibition at 0.0195 µM is above 90%. Moreover, in data set [7], the absorption entry was “rapid absorption” and the elimination half-life result is reported as “long elimination half-life”.

Broadly, the EC90 is the concentration needed for an effect of 90%.
